# Sampled rows, rich in hits. Any-hit rate of the full collection: about 1.9%.
# Vif inh: blocks HIV Vif function; HEK293T cells, Vif self-association by quenched fluorescence, imaging, 24 h; inhibition, % at 7.49 µM; 340,000 compounds, 0.35% hits; in the data active = inhibition above about 50%, passing the limit was not always enough; inconclusive = no clear call, values can overlap the other calls; inactive = below about 31%
# UCH37 inh: blocks the human deubiquitinase UCH37; 330,000 compounds, 0.33% hits; Q9Y5K5; purified proteasome/UCH37, Ub-AMC cleavage fluorescence; inhibition, % (test concentration not listed);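 active = mean inhibition over replicate wells above about 20%, limit read from the data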
# Target sequence (Q9Y5K5 whole entry, looked up): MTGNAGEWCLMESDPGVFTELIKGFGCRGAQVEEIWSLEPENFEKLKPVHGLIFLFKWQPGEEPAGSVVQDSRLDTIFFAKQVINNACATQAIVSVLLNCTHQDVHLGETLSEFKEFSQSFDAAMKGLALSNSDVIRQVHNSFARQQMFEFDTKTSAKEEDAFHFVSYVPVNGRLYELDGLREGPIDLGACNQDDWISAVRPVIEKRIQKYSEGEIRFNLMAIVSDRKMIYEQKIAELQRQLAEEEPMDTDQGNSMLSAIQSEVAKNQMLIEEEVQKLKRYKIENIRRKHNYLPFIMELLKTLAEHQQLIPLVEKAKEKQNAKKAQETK
#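 Material: Human UCH37 enzyme supplied as purified proteasome complex | Schedule: 30 min preincubation with enzyme, 25 min cleavage at room temperature | Detection: AMC fluorescence 355/460 nm | Measure: % inhibition of Ub-AMC cleavage fluorescence | Controls: Wells without proteasome as full block, compound-free enzyme plus substrate as uninhibited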
# aDG glyco up: alpha-DG glycosylation activation | Pro5-aDG cells, alpha-DG glycosylation AlphaScreen (IIH6); 0% Pro5, 100% B10-LARGE cell signal | activation, % at 10 µM | 360,000 compounds, 0.22% hits | AID 624168;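 active = activation of at least 8% versus controls, or a plate z-score of at least 8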;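 note: Pro5 are CHO cells carrying HIG-tagged alpha-DG that lacks glycosylation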
# Glyco luc inh: blocks N-linked glycosylation in D54 reporter cells; D54 ERlucT glycosylation luciferase reporter, 24 h; percent of 100 nM tunicamycin response; reporter increase, % at 12.5 µM; 360,000 compounds, 0.23% hits; AID 588692;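 active = mean luciferase reporter signal, scaled so untreated is 0 and the glycosylation-blocking control 100, at or above a set limit in every replicate; inconclusive = mean reaches the limit but not every replicate does; inactive = mean below the limit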;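 note: luciferase carries N-glycosylation sites so blocking glycosylation raises the light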
# bovine MsrA act: activates bovine MsrA enzyme. purified bovine MsrA, absorbance read-out. activation, % at 10.6 µM. 360,000 compounds, 0.3% hits. AID 602163; in the data active = activation above about 7.5%
# MsrA inh: inhibits bovine methionine sulfoxide reductase A. purified bovine MsrA, absorbance read-out. inhibition, % at 15.5 µM. 360,000 compounds, 0.75% hits; in the data active = inhibition above about 4.5%
# Hits are given with their value; – = inactive; ? = inconclusive; · = not tested or not shown; + = active, no number.
SMILES,Vif inh,UCH37 inh,aDG glyco up,Glyco luc inh,bovine MsrA act,MsrA inh
C(=Nc1nc2ccccc2n1Cc1ccccc1)c1cccs1,·,–,·,·,·,·
CC(=O)NC(Cc1ccccc1F)C(=O)NC1CCN(C(=O)c2cnccn2)CC1 (stereo unspecified),55,–,–,–,–,–
COc1ccc(-c2nnc(SCC(=O)N3CCCc4ccccc43)o2)cc1OC,61.2,–,–,–,–,–
CC[C@H](C)C(=O)O[C@H]1CCC=C2C=C[C@H](C)[C@H](CC[C@@H]3C[C@@H](O)CC(=O)O3)[C@H]21,–,–,–,54,–,–
O=C(NN=Cc1c[nH]c2ccccc12)c1ccc([N+](=O)[O-])cc1Cl,·,–,·,·,·,·
CCSc1nc2sc3c(c2c(=O)n1-c1ccccc1)CCN(C)C3,–,–,–,–,–,–
O=C(/C=C/C=C/c1ccccc1)CC1(O)C(=O)N(CCc2ccccc2)c2ccccc21 (stereo unspecified),·,·,–,–,–,–
COc1cccc(-c2nc(N3CCN(C)CC3)c3ccccc3n2)c1O,–,–,–,129.3,–,–
O=C(c1cc2ccccc2oc1=O)N(Cc1ccco1)Cc1cccs1,59,–,–,–,–,–
COC(=O)c1cc(C)ccc1OCc1ccc([N+](=O)[O-])cc1,82,–,–,–,–,–
C1CCN(c2nc3nonc3nc2N2CCCC2)C1,–,–,–,–,–,5.1
NC(N)=N/N=C/c1ccc2cccc(OCc3ccccc3)c2n1,–,·,–,29,–,–
CCN(CC(=O)Nc1cc(Cl)cc(Cl)c1)CC(=O)NC1CCS(=O)(=O)C1 (stereo unspecified),53.7,–,–,–,–,–
COc1ccc(CC(=O)Nc2ccc(-c3noc(-c4cc(OC)c(OC)c(OC)c4)n3)cc2)cc1,+,–,–,–,–,–
O=S(=O)(c1ccc(Cl)c(NC(=S)Nc2ccccc2N2CCOCC2)c1)N1CCOCC1,–,–,–,–,–,–
COc1ccc2c(c1)c(C(=O)NN=Cc1cccc(O)c1)c(C)n2C,·,–,·,·,·,·
COc1ccc(-n2c(=O)c3ccccc3n(Cc3cccc(C)c3)c2=O)cc1OC,–,–,–,–,–,–
CC(=NNC(=O)CN(c1ccccc1)S(C)(=O)=O)c1ccccc1O,·,–,·,·,·,·
O=[N+]([O-])c1ccc2c(c1)N([O-])C1(CCCCC1)[N+]2=O,·,51.5,·,·,·,–
Cc1cc(-c2nnc(SCC(=O)c3ccc(Cl)cc3)o2)no1,92,–,–,–,–,–
O=C(c1cc(-c2ccccc2O)on1)N1CCCCCC1,74,–,–,–,–,–
O=c1[nH]nc(NN=Cc2ccccc2OC(F)F)c(=O)[nH]1,·,–,·,·,·,·
CN1CCN(c2nc(-c3ccccc3O)nc3ccccc23)CC1,–,–,–,–,–,–
C=CCNC(=S)NNC(=O)C(CCCC)CC(C)O (stereo unspecified),–,–,–,–,–,–
CC(=NNC(=O)c1cc(C)oc1C)c1ccc(Br)s1,52,–,–,–,–,–
SMILES,Vif inh,UCH37 inh,aDG glyco up,Glyco luc inh,bovine MsrA act,MsrA inh
CN1CCN(S(=O)(=O)c2cccc(C(=O)Nc3nc(-c4ccccc4)cs3)c2)CC1,–,–,–,–,–,–
CCn1c(/C=C/N(C(C)=O)c2ccccc2)[n+](CCCS(=O)(=O)[O-])c2cc(Cl)c(Cl)cc21,–,–,–,–,–,4.6
COc1cc(-c2nc3cnccn3c2Nc2ccc(C)cc2)ccc1O,·,–,–,26,–,–
CC[n+]1c(C=C2C=C(C)OC(C)=C2)sc2ccccc21,·,23,–,–,–,–
COc1ccc(-c2coc3c(C(=O)Nc4cccc(C(C)=O)c4)cccc23)c(C)c1,149.9,·,–,–,–,–
CN1C(=O)C(O)(CC(=O)/C=C\c2ccc3c(c2)OCO3)c2ccccc21 (stereo unspecified),–,–,–,–,–,–
CC(=NNC(=O)c1n[nH]c2c1CCC2)c1ccco1,·,–,·,·,·,·
COc1cc(/C=N/NC(=O)c2cc(-c3cccn3C)n[nH]2)cc(OC)c1OC,–,·,–,68,–,–
